Results gathered from unrelated publications.
Compare with care: the assays were run in different laboratories.
Target: Protein kinase C eta type (PRKCH, Homo sapiens, UniProt P24723)

| Structure (SMILES) | effect on | action | technique | concentration | quantity | result |
| --- | --- | --- | --- | --- | --- | --- |
| Cn1cc(-c2cccc(N3CCc4c(sc5c4CC(C)(C)C5)C3=O)c2CO)cc(Nc2ccncn2)c1=O | enzyme activity | inhibitor |  | 1 µM | inhibition | 20% |
| Cn1cncc1[C@](O)(COc1ccc(C#N)cc1-c1ccc(OC(F)(F)F)cc1)c1ccc(C#N)cc1 | cell-free assay |  | competition with immobilised ligand | 1 µM | remaining binding | 94% |
| Cn1cc(-c2cc(F)cc(N3CCn4c(cc5c4CCCC5)C3=O)c2CO)cc(Nc2ccc(N3CCN(C4COC4)CC3)cn2)c1=O | enzyme activity | inhibitor |  | 0.1 µM | inhibition | 4% |
| COc1ncccc1-c1cnn2ccc(N3CCN(C(=O)OC(C)C)CC3)nc12 | binding |  | competition with immobilised ligand | 1 µM | remaining binding | 49% |
| N#CC1(c2ccccn2)CCN(Cc2cc(C(=O)O)c(=O)n3ccccc23)CC1 | cell-free assay |  | competition with immobilised ligand | 1 µM | remaining binding | 100% |
| COc1cc(Nc2ncc(F)c(Nc3ccc4c(n3)NC(=O)C(C)(C)O4)n2)cc(OC)c1OC | binding |  |  | 10 µM | inhibition | 0% |
| Nc1ncc(-c2nc(N3CCOCC3)nc(N3CCOCC3)n2)c(C(F)F)n1 | cell-free assay |  | competition with immobilised ligand | 10 µM | remaining binding | 91% |
| Cc1nn(C)cc1-c1nc2c(N3CCN(Cc4ccc(Cl)cc4)CC3)c(Cl)cnc2[nH]1 | binding |  | competition with immobilised ligand | 1 µM | remaining binding | 100% |
